Source: PubChem BioAssay
Ins promoter up – MIN6 insulin promoter up-regulation | MIN6 insulin promoter-GFP reporter, high-content imaging; hits give high values | z-score at 5 µM | actives 0.3% (n = 190,000) | AID 1625;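 active = z-score above 3 at 5 µM with at least 500 cells counted in the well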
Insulin prom inh – TRM-6 insulin promoter activity inhibition; TRM-6 cells (human fetal islet line), insulin promoter-eGFP reporter, imaging; reporter expression induced with tamoxifen; inhibition, % at 2 µM; actives 0.9% (n = 130,000);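 active = inhibition above the mean plus 3 SD, with well images judged a real hit on visual review, cut at about 60% in these data, passing the limit was not always enough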
Yeast growth inh – reduces growth of yeast BB579 in restrictive medium; S. cerevisiae BB579 growth, OD615, 48 h; inhibition, % at 10 µM; actives 0.51% (n = 140,000); AID 804;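 active = inhibition above a set limit, 3 SD over the mean compound inhibition, cut at about 44% in these data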
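test system = yeast BB579 (DeaD) | buffer or medium = restrictive CSMM-D medium | doses = single compound dose of 10 µM, 0.25% DMSO final | times = 4 h preincubation and 48 h exposure at 30 °C | technique = culture absorbance at 615 nm | benchmarks = amphotericin B 10 µg/mL, positive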
Yeast lifespan up – yeast lifespan extension; S. cerevisiae growth with nicotinamide, OD615; deaD strain in restrictive glucose medium; inhibition of the nicotinamide effect, % at 10 µM; actives 0.68% (n = 130,000);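 active = inhibition above a set limit, placed 3 SD over the median of all compounds, cut at about 26% in these data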;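 note: 0% = nicotinamide-treated wells and 100% = cells grown without nicotinamide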
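System: Modified budding yeast, DeaD strain | Buffer or medium: Restrictive glucose medium | Also added: 1.5 mM nicotinamide | Doses: 10 µM single point, 0.25% DMSO | Schedule: 48 h compound exposure at 30 °C, humidified | Detection: Absorbance at 615 nm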
RAM network inh – yeast RAM network inhibition. S. cerevisiae dse1pr::URA3 reporter, 5-FOA growth OD615, 2 d; analog-sensitive cbk1-as2 kinase mutant strain. inhibition, % at 50 µM. actives 1.8% (n = 190,000). AID 868;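 active = inhibition above a set limit, 3 SD over mean compound inhibition, cut at about 8.4% in these data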;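 note: 0% = DMSO-only wells with no growth and 100% = 10 µM 1-NA-PP1 full growth; inhibition rescues growth on 5-FOA so higher OD means more RAM inhibition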
* = called active by the depositor. Rows were chosen to be rich in hits. Some 3% of all compounds tested hit in one or more screens of this group.

Results for CCN1C(=O)/C(=C/N(C(C)=O)c2ccccc2)N(c2ccccc2)C1=S ?
Ins promoter up: -0.32; Insulin prom inh: -27.6; Yeast growth inh: -17.1; Yeast lifespan up: 35.2*; RAM network inh: 0.9

Results for COc1ccc(Nc2ccc3c(c2)=NC2(CCCCC2)[N+]=3[O-])cc1 ?
Ins promoter up: -2.43; Yeast growth inh: -17.6; Yeast lifespan up: -8.2; RAM network inh: 8.9*

How did CC(C)(CO)NC(=O)Nc1ccc(Cl)c(Cl)c1 do in these assays?
Ins promoter up: 0.71; RAM network inh: -0.4

How did COC(=O)c1cc2c(C)c(C)c3ccccn3c-2c1C(=O)OC do in these assays?
Insulin prom inh: -46.0; Yeast growth inh: -35.1; Yeast lifespan up: -9.7; RAM network inh: 1.0

How did COc1ccc(NC(=O)COC(=O)C2CCC(C(C)(C)C)CC2)c([N+](=O)[O-])c1 (stereo not given) do in these assays?
Ins promoter up: 0.19; Insulin prom inh: 17.6; Yeast growth inh: -9.8; Yeast lifespan up: 2.2; RAM network inh: 10.8*

How did COc1ccc(-c2nnc(SCC(=O)Nc3cc(S(=O)(=O)N4CCCCC4)ccc3Cl)n2N)cc1 do in these assays?
Ins promoter up: 0; Insulin prom inh: -37.0; Yeast growth inh: -7.6; Yeast lifespan up: -3.7; RAM network inh: 4.5

How did Cc1ccc(N=C2NC(=O)/C(=C/c3cn(C)c4ccccc34)S2)cc1C do in these assays?
Ins promoter up: 3.02*; Yeast growth inh: -25.6; Yeast lifespan up: 1.4; RAM network inh: 8.2

How did S=C(NCCN1CCOCC1)NC1CCCC1 do in these assays?
Ins promoter up: 1; RAM network inh: -0.6

What do the screens show for `Cc1cc(NC(=O)c2ccc3c(c2)OCCO3)no1`?
Ins promoter up: 0.36; Insulin prom inh: -61.3; Yeast growth inh: -18.5; Yeast lifespan up: -9.6; RAM network inh: 0.6

What do the screens show for `Cn1c(/C=C(\C#N)C(N)=S)ccc1-c1ccc(Br)cc1`?
Ins promoter up: -0.82; RAM network inh: 9.6*

What do the screens show for `Cc1snc(S(=O)(=O)/C(C#N)=N\Nc2ccccc2)c1C#N`?
Ins promoter up: -0.46; Insulin prom inh: 3.6; Yeast growth inh: -12.6; Yeast lifespan up: -17.8; RAM network inh: 5.7

How did CC(=O)NC(Cc1ccccc1)C(=O)OCC(=O)c1ccc(Cl)cc1 (stereo not given) do in these assays?
Ins promoter up: -0.39; Insulin prom inh: -25.9; Yeast growth inh: -52.3; Yeast lifespan up: 2.8; RAM network inh: 0.1

What do the screens show for `CCOC(=O)c1c(C)nc2c(c1-c1cc(OC)ccc1OC)C(=O)CC(C)(C)C2`?
Ins promoter up: -0.2

What do the screens show for `Cc1ccc(C)c(C(=O)COC(=O)c2cc(Cl)nc3ccccc23)c1`?
Ins promoter up: 0.47; Insulin prom inh: 20.0; Yeast growth inh: -53.8; Yeast lifespan up: 2.7; RAM network inh: 9.6*

How did COc1ccc(CNc2oc(COc3ccccc3)nc2C#N)cc1 do in these assays?
Ins promoter up: 0.61; Insulin prom inh: -15.4; Yeast growth inh: -15.8; Yeast lifespan up: -9.5; RAM network inh: 4.9

How did Cc1ccccc1-c1nnn(C/C(N)=N/O)n1 do in these assays?
Ins promoter up: -0.17; RAM network inh: 0.2

What do the screens show for `Cn1cccc1/C=C(\C#N)C(N)=S`?
Ins promoter up: 0.06

Results for C/C(=N\NC(=O)CCc1ccccc1)C1C(=O)c2ccccc2C1=O ?
RAM network inh: 3.0

What do the screens show for `COC(=O)[C@H](Cc1ccccc1)NC(=O)O[C@@H]1C(=O)c2cc(OC)ccc2O[C@H]1c1ccc(OC)c(Br)c1`?
Ins promoter up: -0.68; Insulin prom inh: 14.3; Yeast growth inh: -40.6; Yeast lifespan up: 4.9; RAM network inh: 10.6*

Results for O=C(O)Cc1ccc(N=Cc2c(O)ccc3ccccc23)cc1 ?
Ins promoter up: 0.29; Insulin prom inh: 13.3; Yeast growth inh: -29.9; Yeast lifespan up: 56.6*; RAM network inh: -0.4

Results for CCN1CCN(c2ccc(NC(=O)c3ccc4c(c3)[nH]c(=O)n4Cc3ccc(F)cc3)cc2)CC1 ?
Ins promoter up: -0.33; Insulin prom inh: 10.7; Yeast growth inh: -12.3; Yeast lifespan up: -1.5; RAM network inh: 1.1

What do the screens show for `CCC(C)NS(=O)(=O)c1ccc(S(=O)(=O)N2CC=C(c3ccc(F)cc3)CC2)cc1` (stereo not given)?
Ins promoter up: -0.45; Yeast growth inh: 0.1; Yeast lifespan up: -3.7; RAM network inh: 4.3

What do the screens show for `Cc1cccc(OCc2nnc(SCC(=O)OC3CCCCC3)o2)c1`?
Ins promoter up: -0.42; Yeast growth inh: -12.8; Yeast lifespan up: -11.2; RAM network inh: 10.2*

How did COc1ccc(S(=O)(=O)Nc2ccc(S(=O)(=O)Nc3ccc(F)cc3)cc2)cc1C do in these assays?
Insulin prom inh: 7.7; Yeast growth inh: -8.3; RAM network inh: 9.6*

How did COc1cc(OC)cc(C(=O)NCCCN2CCN(CCCNC(=O)c3cc(OC)cc(OC)c3)CC2)c1 do in these assays?
Ins promoter up: -0.1; Insulin prom inh: 21.6; Yeast growth inh: -22.8; Yeast lifespan up: 40.8*; RAM network inh: -0.3

What do the screens show for `CCOC(=O)C1(CCCc2ccccc2)CCN(C(=O)CCC2=NNC(=O)CC2)CC1`?
Ins promoter up: -1.43; RAM network inh: -1.0

How did Oc1c(I)cc(Cl)c2cccnc12 do in these assays?
Insulin prom inh: 22.7; Yeast growth inh: 98.5*; Yeast lifespan up: -9.1; RAM network inh: 0.0

How did COc1ccc(CSC2=CS(=O)(=O)c3ccccc3N2)cc1 do in these assays?
Ins promoter up: -0.67; Insulin prom inh: 10.0; RAM network inh: 1.1

Results for CSc1nnc(-c2ccccc2)c(-c2ccccc2)n1 ?
Ins promoter up: -0.36

What do the screens show for `CCCCCCCCCn1c2c(c(=N)c3c1CCC3)CCCC2`?
Ins promoter up: -2.59; Insulin prom inh: -300.0; RAM network inh: -0.9

What do the screens show for `COc1ccc(C(C)=O)cc1COC(=O)c1cnc(Cl)c(Cl)c1`?
Ins promoter up: -0.33; RAM network inh: 9.9*

How did CC(C)NS(=O)(=O)c1cc(C(=O)O)ccc1Cl do in these assays?
Ins promoter up: 0.14; Insulin prom inh: -21.4; Yeast growth inh: -24.0; Yeast lifespan up: 26.5*; RAM network inh: 1.6

Results for CCc1sc(N(C(=O)Cc2ccccc2)c2ccccc2)nc1-c1ccccc1 ?
Ins promoter up: -0.05; Insulin prom inh: 0.0; Yeast growth inh: -19.4; Yeast lifespan up: -8.0; RAM network inh: 11.2*
